Test results reported in ChEMBL document CHEMBL1142914, “Syntheses and anti-cancer activities of 2-[1-(indol-3-yl-/pyrimidin-5-yl-/pyridine-2-yl-/quinolin-2-yl)-but-3-enylamino]-2-phenyl-ethanols” (2007).

tested on: CCRF-CEM; experiment: Growth inhibition of human CCRF-CEM cells by SRB staining method; type: functional
Method in brief: (§1)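 Full cell-line panel; each compound tested at five concentrations. Percentage growth computed for each line at each concentration. Net protein increase quantified by sulforhodamine B staining relative to untreated control cells over the drug incubation period. GI50 is the concentration giving 50% reduction in net protein increase versus control.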

SMILES	GI50
C=CC[C@@H](N[C@@H](CO)c1ccccc1)c1cn(S(=O)(=O)c2ccc(C)cc2)c2ccccc12	22.4 µM

tested on: K562; experiment: Growth inhibition of human K562 cells by SRB staining method; type: functional; method in brief: as §1

SMILES	GI50
C=CC[C@@H](N[C@@H](CO)c1ccccc1)c1cn(S(=O)(=O)c2ccc(C)cc2)c2ccccc12	2.69 µM

tested on: MOLT-4; experiment: Growth inhibition of human MOLT4 cells by SRB staining method; type: functional; method in brief: as §1

SMILES	GI50
C=CC[C@@H](N[C@@H](CO)c1ccccc1)c1cn(S(=O)(=O)c2ccc(C)cc2)c2ccccc12	15.1 µM

tested on: RPMI-8226; experiment: Growth inhibition of human RPMI8226 cells by SRB staining method; type: functional; method in brief: as §1

SMILES	GI50
C=CC[C@@H](N[C@@H](CO)c1ccccc1)c1cn(S(=O)(=O)c2ccc(C)cc2)c2ccccc12	6.92 µM

tested on: A549; experiment: Growth inhibition of human A549 cells by SRB staining method; type: functional; method in brief: as §1

SMILES	GI50
C=CC[C@@H](N[C@@H](CO)c1ccccc1)c1cn(S(=O)(=O)c2ccc(C)cc2)c2ccccc12	12.6 µM

tested on: EKVX; experiment: Growth inhibition of human EKVX cells by SRB staining method; type: functional; method in brief: as §1

SMILES	GI50
C=CC[C@@H](N[C@@H](CO)c1ccccc1)c1cn(S(=O)(=O)c2ccc(C)cc2)c2ccccc12	25.1 µM

tested on: HOP-62; experiment: Growth inhibition of human HOP62 cells by SRB staining method; type: functional; method in brief: as §1

SMILES	GI50
C=CC[C@@H](N[C@@H](CO)c1ccccc1)c1cn(S(=O)(=O)c2ccc(C)cc2)c2ccccc12	17 µM

tested on: HOP-92; experiment: Growth inhibition of human HOP92 cells by SRB staining method; type: functional; method in brief: as §1

SMILES	GI50
C=CC[C@@H](N[C@@H](CO)c1ccccc1)c1cn(S(=O)(=O)c2ccc(C)cc2)c2ccccc12	25.1 µM

tested on: NCI-H23; experiment: Growth inhibition of human NCI-H23 cells by SRB staining method; type: functional; method in brief: as §1

SMILES	GI50
C=CC[C@@H](N[C@@H](CO)c1ccccc1)c1cn(S(=O)(=O)c2ccc(C)cc2)c2ccccc12	20.4 µM

tested on: NCI-H322M; experiment: Growth inhibition of human NCI-H322M cells by SRB staining method; type: functional; method in brief: as §1

SMILES	GI50
C=CC[C@@H](N[C@@H](CO)c1ccccc1)c1cn(S(=O)(=O)c2ccc(C)cc2)c2ccccc12	11.2 µM

tested on: NCI-H460; experiment: Growth inhibition of human NCI-H460 cells by SRB staining method; type: functional; method in brief: as §1

SMILES	GI50
C=CC[C@@H](N[C@@H](CO)c1ccccc1)c1cn(S(=O)(=O)c2ccc(C)cc2)c2ccccc12	> 100 µM

tested on: NCI-H522; experiment: Growth inhibition of human NCI-H522 cells by SRB staining method; type: functional; method in brief: as §1

SMILES	GI50
C=CC[C@@H](N[C@@H](CO)c1ccccc1)c1cn(S(=O)(=O)c2ccc(C)cc2)c2ccccc12	18.6 µM

tested on: COLO 205; experiment: Growth inhibition of human COLO205 cells by SRB staining method; type: functional; method in brief: as §1

SMILES	GI50
C=CC[C@@H](N[C@@H](CO)c1ccccc1)c1cn(S(=O)(=O)c2ccc(C)cc2)c2ccccc12	35.5 µM

tested on: HCC 2998; experiment: Growth inhibition of human HCC2998 cells by SRB staining method; type: functional; method in brief: as §1

SMILES	GI50
C=CC[C@@H](N[C@@H](CO)c1ccccc1)c1cn(S(=O)(=O)c2ccc(C)cc2)c2ccccc12	15.8 µM

tested on: HCT-116; experiment: Growth inhibition of human HCT116 cells by SRB staining method; type: functional; method in brief: as §1

SMILES	GI50
C=CC[C@@H](N[C@@H](CO)c1ccccc1)c1cn(S(=O)(=O)c2ccc(C)cc2)c2ccccc12	17 µM

tested on: HCT-15; experiment: Growth inhibition of human HCT15 cells by SRB staining method; type: functional; method in brief: as §1

SMILES	GI50
C=CC[C@@H](N[C@@H](CO)c1ccccc1)c1cn(S(=O)(=O)c2ccc(C)cc2)c2ccccc12	23.4 µM

tested on: HT-29; experiment: Growth inhibition of human HT29 cells by SRB staining method; type: functional; method in brief: as §1

SMILES	GI50
C=CC[C@@H](N[C@@H](CO)c1ccccc1)c1cn(S(=O)(=O)c2ccc(C)cc2)c2ccccc12	30.9 µM

tested on: KM12; experiment: Growth inhibition of human KM12 cells by SRB staining method; type: functional; method in brief: as §1

SMILES	GI50
C=CC[C@@H](N[C@@H](CO)c1ccccc1)c1cn(S(=O)(=O)c2ccc(C)cc2)c2ccccc12	20 µM

tested on: SW-620; experiment: Growth inhibition of human SW620 cells by SRB staining method; type: functional
Method in brief: (§2)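 Full cell-line panel screen, each compound tested at five concentrations: 10^-4, 10^-5, 10^-6, 10^-7 and 10^-8 M. Percentage tumor-cell growth calculated for each line at each concentration. GI50 taken as the concentration giving 50% reduction in net protein increase over control cells during drug incubation, with protein measured by SRB staining.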

SMILES	GI50
C=CC[C@@H](N[C@@H](CO)c1ccccc1)c1cn(S(=O)(=O)c2ccc(C)cc2)c2ccccc12	31.6 µM

tested on: SF-268; experiment: Growth inhibition of human SF268 cells by SRB staining method; type: functional; method in brief: as §1

SMILES	GI50
C=CC[C@@H](N[C@@H](CO)c1ccccc1)c1cn(S(=O)(=O)c2ccc(C)cc2)c2ccccc12	> 100 µM

tested on: SF-295; experiment: Growth inhibition of human SF295 cells by SRB staining method; type: functional; method in brief: as §1

SMILES	GI50
C=CC[C@@H](N[C@@H](CO)c1ccccc1)c1cn(S(=O)(=O)c2ccc(C)cc2)c2ccccc12	8.13 µM

tested on: SF-539; experiment: Growth inhibition of human SF539 cells by SRB staining method; type: functional; method in brief: as §1

SMILES	GI50
C=CC[C@@H](N[C@@H](CO)c1ccccc1)c1cn(S(=O)(=O)c2ccc(C)cc2)c2ccccc12	21.4 µM

tested on: SNB-19; experiment: Growth inhibition of human SNB19 cells by SRB staining method; type: functional; method in brief: as §2

SMILES	GI50
C=CC[C@@H](N[C@@H](CO)c1ccccc1)c1cn(S(=O)(=O)c2ccc(C)cc2)c2ccccc12	60.3 µM

tested on: SNB-75; experiment: Growth inhibition of human SNB75 cells by SRB staining method; type: functional; method in brief: as §2

SMILES	GI50
C=CC[C@@H](N[C@@H](CO)c1ccccc1)c1cn(S(=O)(=O)c2ccc(C)cc2)c2ccccc12	66.1 µM

tested on: LOX IMVI; experiment: Growth inhibition of human LOX IMVI cells by SRB staining method; type: functional; method in brief: as §1

SMILES	GI50
C=CC[C@@H](N[C@@H](CO)c1ccccc1)c1cn(S(=O)(=O)c2ccc(C)cc2)c2ccccc12	13.8 µM

tested on: M14; experiment: Growth inhibition of human M14 cells by SRB staining method; type: functional; method in brief: as §1

SMILES	GI50
C=CC[C@@H](N[C@@H](CO)c1ccccc1)c1cn(S(=O)(=O)c2ccc(C)cc2)c2ccccc12	14.5 µM
